Results as given in ChEMBL document CHEMBL1132940, “Pharmacophore/receptor models for GABA(A)/BzR subtypes (alpha1beta3gamma2, alpha5beta3gamma2, and alpha6beta3gamma2) via a comprehensive ligand-mapping approach” (J Med Chem, 2000).

Assays:
[1] = biological target: T1, GABA-A receptor; alpha-1/beta-3/gamma-2 (Homo sapiens, UniProt P14867+P18507+P28472); assay: Binding affinity for human recombinant gamma-aminobutyric-acid (GABA) A receptor alpha-1-beta-3-gamma-2; assay type: protein-complex assay
T1 sequence (P14867 whole entry): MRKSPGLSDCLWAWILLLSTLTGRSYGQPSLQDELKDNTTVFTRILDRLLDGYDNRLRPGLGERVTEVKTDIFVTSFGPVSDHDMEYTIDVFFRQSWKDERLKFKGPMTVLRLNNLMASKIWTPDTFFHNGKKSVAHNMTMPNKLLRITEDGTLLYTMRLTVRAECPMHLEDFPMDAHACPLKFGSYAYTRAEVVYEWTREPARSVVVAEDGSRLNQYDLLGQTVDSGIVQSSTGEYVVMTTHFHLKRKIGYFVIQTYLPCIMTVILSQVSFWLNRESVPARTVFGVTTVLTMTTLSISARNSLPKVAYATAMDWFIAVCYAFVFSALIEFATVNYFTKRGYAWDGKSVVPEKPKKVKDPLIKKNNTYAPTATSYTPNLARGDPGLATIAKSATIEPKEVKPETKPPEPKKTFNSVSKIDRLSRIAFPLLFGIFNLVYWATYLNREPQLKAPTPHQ
T1 sequence (P18507 whole entry): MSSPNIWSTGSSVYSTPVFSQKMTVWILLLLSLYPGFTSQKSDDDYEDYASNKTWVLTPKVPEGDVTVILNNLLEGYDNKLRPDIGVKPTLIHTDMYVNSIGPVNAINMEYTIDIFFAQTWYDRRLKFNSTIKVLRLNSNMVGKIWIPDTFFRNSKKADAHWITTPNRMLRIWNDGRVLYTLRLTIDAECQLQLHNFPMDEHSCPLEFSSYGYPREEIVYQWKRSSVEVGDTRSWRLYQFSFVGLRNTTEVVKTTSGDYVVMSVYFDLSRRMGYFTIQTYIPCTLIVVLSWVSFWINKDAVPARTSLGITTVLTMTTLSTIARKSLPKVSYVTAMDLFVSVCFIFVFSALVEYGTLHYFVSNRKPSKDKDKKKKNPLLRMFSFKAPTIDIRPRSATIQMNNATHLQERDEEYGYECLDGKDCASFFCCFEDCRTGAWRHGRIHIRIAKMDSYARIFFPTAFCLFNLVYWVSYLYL
T1 sequence (P28472 whole entry): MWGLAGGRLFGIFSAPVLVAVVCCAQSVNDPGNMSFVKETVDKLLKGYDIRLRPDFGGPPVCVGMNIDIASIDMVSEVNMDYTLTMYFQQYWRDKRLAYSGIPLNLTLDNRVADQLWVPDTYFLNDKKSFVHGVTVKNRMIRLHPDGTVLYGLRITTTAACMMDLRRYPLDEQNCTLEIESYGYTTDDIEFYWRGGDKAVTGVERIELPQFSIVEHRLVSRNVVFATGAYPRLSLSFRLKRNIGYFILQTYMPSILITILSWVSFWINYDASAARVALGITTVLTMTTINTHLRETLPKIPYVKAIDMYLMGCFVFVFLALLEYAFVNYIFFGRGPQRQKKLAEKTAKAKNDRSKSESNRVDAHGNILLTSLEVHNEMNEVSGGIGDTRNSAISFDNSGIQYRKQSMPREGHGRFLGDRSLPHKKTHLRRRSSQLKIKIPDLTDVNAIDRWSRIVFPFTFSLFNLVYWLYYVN

[2] = biological target: GABA-A receptor; alpha-6/beta-3/gamma-2 (Homo sapiens, UniProt P18507+P28472+Q16445); assay: Binding affinity for human recombinant gamma-aminobutyric-acid (GABA) A receptor alpha-6-beta-3-gamma-2; assay type: protein-complex assay
In short: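 Ltk⁻ cells expressing human α6β3γ2 were harvested by scraping into PBS, centrifuged at 3000g and resuspended in 10 mM KH₂PO₄/100 mM KCl (pH 7.4). Incubation was 1 h at 4 °C with filter harvest and scintillation counting.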

[3] = biological target: T2, GABA-A receptor; alpha-3/beta-3/gamma-2 (Homo sapiens, UniProt P18507+P28472+P34903); assay: Binding affinity for human recombinant gamma-aminobutyric-acid (GABA) A receptor alpha-3-beta-3-gamma-2; assay type: protein-complex assay
T2 sequence (P18507 whole entry): T1 sequence (P18507 whole entry)
T2 sequence (P28472 whole entry): T1 sequence (P28472 whole entry)
T2 sequence (P34903 whole entry): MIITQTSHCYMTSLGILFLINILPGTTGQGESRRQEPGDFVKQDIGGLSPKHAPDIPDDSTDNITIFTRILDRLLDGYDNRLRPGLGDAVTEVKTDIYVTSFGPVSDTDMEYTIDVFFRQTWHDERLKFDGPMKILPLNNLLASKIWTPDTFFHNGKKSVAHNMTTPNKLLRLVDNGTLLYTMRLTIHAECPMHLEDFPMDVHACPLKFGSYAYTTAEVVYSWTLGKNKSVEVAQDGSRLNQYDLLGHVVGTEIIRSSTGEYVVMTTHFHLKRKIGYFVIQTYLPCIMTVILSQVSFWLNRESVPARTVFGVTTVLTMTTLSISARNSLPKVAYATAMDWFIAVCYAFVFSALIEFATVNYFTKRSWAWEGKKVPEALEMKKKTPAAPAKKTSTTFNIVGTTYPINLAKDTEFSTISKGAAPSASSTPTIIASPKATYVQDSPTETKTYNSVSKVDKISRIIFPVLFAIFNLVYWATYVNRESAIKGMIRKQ

[4] = biological target: T3, GABA-A receptor; alpha-2/beta-3/gamma-2 (Homo sapiens, UniProt P18507+P28472+P47869); assay: Binding affinity to human recombinant gamma-aminobutyric-acid (GABA) A receptor alpha-2-beta-3-gamma-2; assay type: protein-complex assay
T3 sequence (P18507 whole entry): T1 sequence (P18507 whole entry)
T3 sequence (P28472 whole entry): T1 sequence (P28472 whole entry)
T3 sequence (P47869 whole entry): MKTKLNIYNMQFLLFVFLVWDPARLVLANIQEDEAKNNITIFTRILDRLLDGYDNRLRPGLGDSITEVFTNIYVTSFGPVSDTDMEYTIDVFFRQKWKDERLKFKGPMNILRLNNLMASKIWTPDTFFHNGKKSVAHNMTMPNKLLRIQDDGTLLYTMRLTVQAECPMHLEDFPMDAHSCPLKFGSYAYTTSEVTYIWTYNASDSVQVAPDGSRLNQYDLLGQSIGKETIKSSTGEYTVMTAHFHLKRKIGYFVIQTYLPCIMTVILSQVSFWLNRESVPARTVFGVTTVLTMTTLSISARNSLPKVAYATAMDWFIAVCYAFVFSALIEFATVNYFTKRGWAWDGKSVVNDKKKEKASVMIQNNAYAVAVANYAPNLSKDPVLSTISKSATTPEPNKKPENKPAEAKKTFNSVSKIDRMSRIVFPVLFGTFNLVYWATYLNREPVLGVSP

[5] = biological target: T4, GABA-A receptor; alpha-5/beta-3/gamma-2 (Homo sapiens, UniProt P18507+P28472+P31644); assay: Binding affinity for human recombinant gamma-aminobutyric-acid (GABA) A receptor alpha-5-beta-3-gamma-2; assay type: protein-complex assay
T4 sequence (P18507 whole entry): T1 sequence (P18507 whole entry)
T4 sequence (P28472 whole entry): T1 sequence (P28472 whole entry)
T4 sequence (P31644 whole entry): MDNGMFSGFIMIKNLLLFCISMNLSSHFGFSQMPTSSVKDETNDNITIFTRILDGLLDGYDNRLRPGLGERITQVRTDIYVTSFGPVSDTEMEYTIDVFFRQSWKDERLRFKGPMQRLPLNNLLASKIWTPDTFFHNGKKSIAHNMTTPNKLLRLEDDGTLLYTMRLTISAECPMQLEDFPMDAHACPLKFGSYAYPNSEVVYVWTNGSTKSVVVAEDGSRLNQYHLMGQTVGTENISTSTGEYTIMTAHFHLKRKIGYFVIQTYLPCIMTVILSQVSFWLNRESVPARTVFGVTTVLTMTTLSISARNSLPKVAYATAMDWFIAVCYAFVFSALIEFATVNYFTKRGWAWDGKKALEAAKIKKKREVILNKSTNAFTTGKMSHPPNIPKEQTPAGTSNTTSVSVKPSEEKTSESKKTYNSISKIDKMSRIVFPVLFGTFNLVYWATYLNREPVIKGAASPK

[6] = Selectivity ratio of alpha1 beta-3 gamma2 GABA A / BzR and alpha5 beta-3 gamma2 GABA A / BzR

Chain of GABA-A receptor; alpha-6/beta-3/gamma-2 (Q16445 whole entry, one chain of several): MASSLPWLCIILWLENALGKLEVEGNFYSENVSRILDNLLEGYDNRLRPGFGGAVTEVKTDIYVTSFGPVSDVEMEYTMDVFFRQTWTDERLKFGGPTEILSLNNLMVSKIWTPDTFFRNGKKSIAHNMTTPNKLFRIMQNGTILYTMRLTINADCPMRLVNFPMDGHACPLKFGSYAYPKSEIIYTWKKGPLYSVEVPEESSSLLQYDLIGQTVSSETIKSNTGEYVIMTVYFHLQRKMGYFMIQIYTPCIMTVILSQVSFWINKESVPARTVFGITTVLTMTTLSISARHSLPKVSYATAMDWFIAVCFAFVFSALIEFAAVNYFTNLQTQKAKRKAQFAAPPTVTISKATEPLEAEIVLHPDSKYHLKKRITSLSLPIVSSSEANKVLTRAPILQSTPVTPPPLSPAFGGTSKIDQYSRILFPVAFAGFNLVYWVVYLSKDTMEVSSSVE

SMILES | Ki [1] [nM] | Ki [2] [nM] | Ki [3] [nM] | Ki [4] [nM] | Ki [5] [nM] | Ratio [6]
O=c1c2c[nH]c3ccc(Br)cc3c-2nn1-c1ccccc1 | 0.06 | 4 | 0.05 | 0.08 | 0.12 | 
c1ccc2c(c1)[nH]c1c2ncc2[nH]c3ccccc3c21 | 1.1 | > 1000 | 1.1 | 1.2 | 40.3 | 
COc1ccc2c(c1)[nH]c1c2ncc2[nH]c3ccccc3c21 | 3.4 | > 10000 | 11 | 11.7 | 225 | 
C[Si](C)(C)C#Cc1ccc(-n2[nH]c3c(cnc4ccccc43)c2=O)cc1 | 3 | > 1000 | 4.7 | 3.7 | 24 | 
C#Cc1ccc(-n2[nH]c3c(cnc4ccccc43)c2=O)cc1 | 0.07 |  | 0.04 | 0.03 | 0.17 | 
CCCOc1ccc2[nH]c3cnc(C(=O)NN)c(COC)c3c2c1 | 46 | > 300 | 400 | 422 | 108 | 
COc1ccc(-n2nc3c4cc(Cl)ccc4[nH]cc-3c2=O)cc1 | 0.2 | 1.9 | 0.2 |  | 0.32 | 
c1ccc2c(c1)[nH]c1cnc3c4cccnc4[nH]c3c12 | 2.2 | > 10000 | 16.3 | 11.5 | 200 | 
COc1ccc(-n2nc3c4ccc(OC)cc4[nH]cc-3c2=O)cc1 | 0.34 | 10 | 0.79 |  | 0.52 | 
CCOC(=O)c1[nH]cc2nc3ccc(O)cc3c-2c1COC | 2 | 3000 | 10.8 | 5.4 | 18.5 | 
COC(=O)c1cc2c3cc(NCc4ccc5ccccc5c4)ccc3nc-2c[nH]1 | 30.7 | > 10000 | 271 | 205 | 814 | 
CN1C(=O)CN=C(c2ccsc2)c2cc(Cl)ccc21 | > 300 | > 300 | > 300 | > 300 | > 300 | 
Fc1ccc2c(c1)[nH]c1c3c4ccccc4nc-3c[nH]c12 | 5.1 | > 10000 | 18.4 | 10.4 | 260 | 
Cc1nnc2n1-c1ccc(Cl)cc1C(c1ccccc1Cl)=NC2 [TRIAZOLAM] |  | > 10000 |  | 0.59 |  | 
O=C1C2C=Nc3ccccc3C2=NN1c1ccccc1 (centres undefined) [CGS-8216] | 0.05 | 17 | 0.12 | 0.08 | 0.25 | 
CCCC(=O)c1cc2c(cn1)[nH]c1ccccc12 | 2.1 | > 3000 | 21 | 16 | 995 | 

SMILES | Ki [1] [nM] | Ki [2] [nM] | Ki [3] [nM] | Ki [4] [nM] | Ki [5] [nM] | Ratio [6]
N#CSc1ccc2[nH]c3cnc(SC#N)cc3c2c1 | 13.6 | > 5000 |  | 423 | 2910 | 
CN1C(=O)CN=C(c2ccccc2[N+](=O)[O-])c2cc([N+](=O)[O-])ccc21 | 0.49 | > 10000 | 0.76 |  | 7.7 | 0.06
O=C1CN=C(c2ccccc2[N+](=O)[O-])c2cc(Br)ccc2N1 |  | > 3000 | 52 | 31 | 199 | 0.08
CN1Cc2c(C(=O)OC(C)(C)C)ncn2-c2ccc(N=[N+]=[N-])cc2C1=O |  |  | 9.84 | 22.1 |  | 24.3
CCOC(=O)c1ncn2c1[C@@H]1CCCN1C(=O)c1ccccc1-2 | 7.3 | > 300 | 7.1 |  | 1.6 | 4.6
O=[N+]([O-])c1ccc2[nH]c3cnc([N+](=O)[O-])cc3c2c1 | 12.9 | > 50000 |  | 83.1 | 314 | 
CCOC(=O)c1ncn2c1[C@@H]1CCCN1C(=O)c1cc(OC)ccc1-2 |  |  | 24.5 |  |  | 108
COC(=O)c1cc2c3cc(SC#N)ccc3nc-2c[nH]1 | 3.41 | > 10000 | 30 |  | 141 | 
C#Cc1ccc2ncc3c(=O)n(-c4ccccc4)[nH]c3c2c1 | 0.08 |  | 0.02 | 0.06 | 0.08 | 
CCOC(=O)c1[nH]cc2nc3ccc(OCc4ccc5ccccc5c4)cc3c-2c1COC | 15.4 | > 1000 | 293 |  | 323 | 
[N-]=[N+]=Nc1ccc2c(c1)C(c1ccccc1N=[N+]=[N-])=NCC(=O)N2 | 2160 | > 1000 | 4620 |  | 1640 | 1.32
C#Cc1ccc2c(c1)C(=O)N1CCC[C@H]1c1c(C(=O)OCC)ncn1-2 |  |  |  |  |  | 45
CC(=O)c1ncn2c1CN(C)C(=O)c1cc(Cl)ccc1-2 |  |  |  |  |  | 6.7
C#Cc1ccc2c(c1)C(=O)N1CC[C@H]1c1c(C(=O)OCC)ncn1-2 |  |  |  |  |  | 57
COc1ccc2c(c1)C(=O)N(C)Cc1c(C(=O)OC(C)(C)C)ncn1-2 |  |  |  |  |  | 23
CCOCc1ncn2c1CN(C)C(=O)c1cc(Cl)ccc1-2 |  |  |  |  |  | > 3.6
